The source of these data is ChEMBL document CHEMBL1125290, “Bis basic substituted diaminobenzobisthiazoles as potential antiarthritic agents” (1992).

As usually defined, the Inhibition is the drop in the measured response relative to a control, in per cent. For orientation: inhibition in vivo means how much of the control response was suppressed.

Common to all, as to format: functional
The test system of assay [1] is Rattus norvegicus. Description: Antiinflammatory activity dosed orally against D-adjuvant arthritis in injected rat paw at 50 mgKg.
The subject of assay [2] is Rattus norvegicus. Put plainly: Antiinflammatory activity dosed orally against D-adjuvant arthritis in uninjected rat paw at 100 mg/Kg. The following applies: po.
The species named for assay [3] is Rattus norvegicus. Description: Antiinflammatory activity in D-adjuvant induced arthritis in rat measured by the change in body weight. More on the design: concentration or dose not given beside the values.
In assay [4] the test system is Mus musculus. Put plainly: Percent suppression of plaque forming cells in spleen cell suspension at a dose of 125 mg/kg, po. in AKR mice.
Assay [5] has as its system Rattus norvegicus. Description: Antiinflammatory activity dosed orally against D-adjuvant arthritis in injected rat paw at 100 mg/Kg. The following applies: po.
Assay [6] relates to Rattus norvegicus. Put plainly: Antiinflammatory activity against carrageenan induced rat paw edema (CPE), dosed orally. An outline of the steps:
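Male Sprague–Dawley rats (150 ± 10 g), five per group. Compound or vehicle given orally in 0.5% methylcellulose 1 h before subplantar injection of 0.1 mL 1% carrageenan in saline into the right hind paw. Paw volume measured by mercury displacement before dosing and 3 h after carrageenan; the difference is the edema volume. ANOVA with Dunnett's t test.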
(In general: Carrageenan injected into the paw causes an acute inflammation.)

The test system of assay [7] is Mus musculus. Description: Percent suppression of plaque forming cells in spleen cell suspension at a dose of 100 mg/kg, po. in AKR mice, p<0.05.
The test system of assay [8] is Rattus norvegicus. Put plainly: Antiinflammatory activity dosed orally against D-adjuvant arthritis in uninjected rat paw at 50 mg/kg. The conditions noted are these: route oral.
Assay [9] relates to Rattus norvegicus. Put plainly: Antiinflammatory activity against D-adjuvant arthritis in uninjected rat paw at the dose of 50 mg/kg by oral administration. An outline of the steps: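 Rat developing adjuvant arthritis screen with oral dosing on a prophylactic protocol. Percent change in body weight versus untreated animals was recorded as a preliminary toxicity sign. Significance was assessed against controls by two-tailed Student's t test, p < 0.05.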

Assay [10] has as its system Mus musculus. Put plainly: Percent suppression of plaque forming cells in spleen cell suspension at a dose of 200 mg/kg, po. in AKR mice, p<0.05.
The subject of assay [11] is Rattus norvegicus. Description: Antiinflammatory activity against D-adjuvant arthritis in injected rat paw at the dose of 50 mg/kg by oral administration.
Assay [12] deals with Mus musculus. Description: Percent suppression of plaque forming cells in spleen cell suspension at a dose of 50 mg/kg, po. in AKR mice, p<0.05.

In the case of `CCN(CC)CCOc1ccc2c(c1)C(=O)c1cc(OCCN(CC)CC)ccc1-2` [TILORONE], the figures for the Inhibition in the assay with Rattus norvegicus [1] and with Rattus norvegicus [6] were 53% and 0%, respectively. Further, the inhibition in vivo at 100 mg/kg in the assay on Rattus norvegicus [2] was found to be 45%; with Rattus norvegicus [5], 59%. For the same compound, the Activity was 10% in the assay listed under Rattus norvegicus [3] and 28% with Mus musculus [4].

With `CCN(CC)CC(=O)Nc1nc2cc3nc(NC(=O)CN(CC)CC)sc3cc2s1`, the results for the Activity with Mus musculus [7], in the assay with Mus musculus [10] and in the assay with Mus musculus [12] were 82%, 83% and 67%, respectively. Besides, the inhibition in vivo at 50 mg/kg in the assay with Rattus norvegicus [8] is 98%; with Rattus norvegicus [9], 98%; in the assay on Rattus norvegicus [11], 76%. This compound yielded an Inhibition in the assay with Rattus norvegicus [6] of 9%.
